Active and inactive are the calls of the source. The calls are words filed in the database; no cut-off is given here.
Assays:
[1] = Muscle stimulating activity in Mongolian gerbil colon treated every 4 mins relative to PGE1; assay type: functional, Meriones unguiculatus
In short: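 Colon from adult male gerbils killed by cervical dislocation, bath oxygenated; isotonic longitudinal contractions recorded. Two doses each of test compound and PGE1 given at 4-min intervals in Latin square order, with a rinse after each. Four contractions per dose; relative potency computed by the Finney method. Compounds were dissolved in isoosmotic sodium phosphate buffer, pH 7.4.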

Rattus norvegicus = assay: Hypotensive activity in iv dosed Charles River CD rat assessed as decrease in mean blood pressure administered as single bolus dose relative to PGE1; assay type: functional; design: Activity: scale not given: the % may be the effect or the level left
In short: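 Male rats, 200–300 g, anesthetized with urethane 1.5 g/kg ip. They received heparin 5 mg/kg iv, then atropine 5 mg/kg and pentolinium 10 mg/kg sc. Body temperature held at […] ± 0.5 °C. Carotid pressure recorded; femoral iv bolus doses of test and PGE1 given in a Latin square. Maximal fall in mean pressure read, with 4–8 replicates per dose, and potency from a four-point parallel line assay (Finney).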

Canis familiaris [2] = assay: Gastric antisecretory activity in iv dosed Mongrel dog with heidenhain pouches assessed as inhibition of histamine-induced total acid output administered as single bolus dose at 1 hr post histamine challenge; assay type: functional; settings: Canis lupus familiaris
In short: (§1)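 Dogs fasted 18 h, placed in Pavlov stands and infused iv with 0.15 M NaCl. Pouch secretion was collected every 15 min. After basal secretion, histamine was infused at 1.0 mg/h (about 60 μg/kg/h, about 75% of maximal). At the steady-state plateau (about 1 h), a single iv bolus was given, logarithmically spaced, usually 1.0-100 μg/kg. Total acidity was titrated with 0.1 N NaOH to pH 7.0. ED50 is 50% inhibition of total acid output.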

Canis familiaris [3] = assay: Gastric antisecretory activity in Mongrel dog with heidenhain pouches assessed as inhibition of histamine-induced total acid output at 1 to 100 ug/kg, iv administered as single bolus dose at 1 hr post histamine challenge relative to PGE1; assay type: functional, Canis lupus familiaris; in short: as §1
Canis familiaris [4] = assay: Gastric antisecretory activity in Mongrel dog with heidenhain pouches assessed as inhibition of histamine-induced total acid output at 30 ug/kg, iv administered as single bolus dose at 1 hr post histamine challenge; assay type: functional, organism-based; settings: Canis lupus familiaris; in short: as §1
Canis familiaris [5] = assay: Gastric antisecretory activity in Mongrel dog with heidenhain pouches assessed as inhibition of histamine-induced total acid output at 100 ug/kg, iv administered as single bolus dose at 1 hr post histamine challenge; assay type: functional, organism-based; settings: Canis lupus familiaris; in short: as §1

SMILES	fold change (FC) [1]	fold change (FC) (Rattus norvegicus)	ED50 (Canis familiaris [2]) [µg/kg]	fold change (FC) (Canis familiaris [3])	Activity (Rattus norvegicus) [%]	inhibition (Canis familiaris [4])	inhibition (Canis familiaris [5])
CCCCCC[C@H](O)/C=C/C1[C@H](O)CC(=O)[C@@H]1CCCCCCC(=O)O (mixture of isomers)	0.54	0.68	5.8	1.13	–	–	–
CCCCCCC[C@H](O)/C=C/C1[C@H](O)CC(=O)[C@@H]1CCCCCCC(=O)O (mixture of isomers)	0.064	0.84	30	0.25	84	–	–
CCCCCCCC[C@H](O)/C=C/C1[C@H](O)CC(=O)[C@@H]1CCCCCCC(=O)O (mixture of isomers)	0.005	0.42	–	–	–	inactive	–
CCCCCCCCC[C@H](O)/C=C/C1[C@H](O)CC(=O)[C@@H]1CCCCCCC(=O)O (mixture of isomers)	0.006	<0.12	–	–	–	–	Active
CCCCC[C@H](O)/C=C/[C@H]1[C@H](O)CC(=O)[C@@H]1CCCCCCC(=O)O [ALPROSTADIL]	–	–	7.59	–	–	–	–

— ChEMBL document CHEMBL3272076, “Synthesis and biological evaluation of omega-homologues of prostaglandin E1” (1976)
